We go through 1 molecule from ChEMBL document CHEMBL4665664, “Discovery of Orally Active Hydroxyethylamine Based SPPL2a Inhibitors” (ACS Med Chem Lett, 2019).

Calls of active or inactive are those of the source. The rule behind the calls is not given here.

A word on the IC50: it is the point on the concentration scale where inhibition reaches its midpoint. As a reminder, the half-life is how long it takes for the measured level to halve. Low readings indicate fast loss, high ones slow loss. As usually defined, the bioavailability is the share of a dose that reaches the circulation, judged against a reference dose that is usually intravenous. Lower therefore signals little systemic uptake.

Data set [1] concerns the target T1, Signal peptide peptidase-like 2B (Homo sapiens, UniProt Q8TCT7).
T1 sequence (Q8TCT7 whole entry): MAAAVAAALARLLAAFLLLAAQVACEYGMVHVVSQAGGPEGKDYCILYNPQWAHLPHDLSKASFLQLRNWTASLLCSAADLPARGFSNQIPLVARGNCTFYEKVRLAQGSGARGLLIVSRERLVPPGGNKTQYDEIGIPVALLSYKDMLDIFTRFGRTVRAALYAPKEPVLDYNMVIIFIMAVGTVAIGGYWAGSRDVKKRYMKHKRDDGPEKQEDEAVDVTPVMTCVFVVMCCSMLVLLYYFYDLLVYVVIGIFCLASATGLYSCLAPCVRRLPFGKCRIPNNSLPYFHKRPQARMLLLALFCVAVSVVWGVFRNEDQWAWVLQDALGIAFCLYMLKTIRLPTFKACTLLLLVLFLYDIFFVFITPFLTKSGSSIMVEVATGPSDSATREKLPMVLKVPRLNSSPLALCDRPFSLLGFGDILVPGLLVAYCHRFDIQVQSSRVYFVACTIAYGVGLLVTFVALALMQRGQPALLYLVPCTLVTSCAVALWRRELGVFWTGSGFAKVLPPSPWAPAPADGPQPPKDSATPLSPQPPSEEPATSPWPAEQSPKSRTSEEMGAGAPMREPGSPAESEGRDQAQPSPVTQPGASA
Kind of data set: Inhibition of SPPL2b in human U2OS cells cotransfected with EGFP-labeled TNFalpha (1 to 76 residues)-NTF incubated for 24 hrs by Hoechst staining based Cellomics ArrayScan analysis. In kind it is cell-based.

Data set [2] can be described thus: Half life in Balb/c mouse at 5 mg/kg, iv and 20 mg/kg, po by LC/MS/MS analysis. In kind it is ADME, organism-based. The note with it: in vivo. Summed up:
(§1)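 Balb/c mice dosed 5 mg/kg i.v. and 20 mg/kg p.o. in PEG300/D5W (3:1); plasma concentration profile taken as mean of three animals; PK parameters derived from these profiles.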

Data set [3] in a line: Total plasma concentration in mouse at 10 mg/kg, po measured after 4 hrs by LC/MS/MS analysis. The class given is ADME, organism-based. Summed up:
(§2)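 Single oral dose of 10, 30 or 100 mg/kg in PEG300/D5W (3:1); total plasma and spleen concentrations measured at termination, 4 h post-dose; reported as means ± SEM.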

Data set [4] can be described thus: Volume of distribution in Balb/c mouse at 5 mg/kg, iv and 20 mg/kg, po by LC/MS/MS analysis. In kind it is ADME, organism-based. The note with it: in vivo. Summed up: as §1
Data set [5] can be described thus: Oral bioavailability in Balb/c mouse at 20 mg/kg by LC/MS/MS analysis. In kind it is ADME, organism-based. The note with it: in vivo. Summed up:
as §1

Data set [6] in a line: Drug uptake in mouse spleen at 100 mg/kg, po measured after 4 hrs by LC/MS/MS analysis. In kind it is ADME, organism-based. The note with it: read-out: Drug uptake. Summed up: as §2
In the next data set the target is Gamma-secretase. Kind of data set: Inhibition of gamma-secretase (unknown origin) expressed in HEK293 cells cotransfected with Notch1-VP16-GAL4 fusion and Gal4 luciferase reporter plasmid incubated for 24 hrs by luciferase reporter gene assay luminescence assay. The class given is cell-based, Homo sapiens. On the technique in general: A reporter such as luciferase makes a cellular process visible.

Data set [7] can be described thus: Total plasma concentration in mouse at 30 mg/kg, po measured after 4 hrs by LC/MS/MS analysis. The class given is ADME, organism-based. Summed up: as §2
Data set [8] can be described thus: Dose normalized AUC in Balb/c mouse at 20 mg/kg, po by LC/MS/MS analysis. The class given is ADME, organism-based. The note with it: in vivo. The method, boiled down:
as §1

Data set [9] has as its target T2, Signal peptide peptidase-like 2A (Mus musculus, UniProt Q9JJF9).
T2 sequence (Q9JJF9 whole entry): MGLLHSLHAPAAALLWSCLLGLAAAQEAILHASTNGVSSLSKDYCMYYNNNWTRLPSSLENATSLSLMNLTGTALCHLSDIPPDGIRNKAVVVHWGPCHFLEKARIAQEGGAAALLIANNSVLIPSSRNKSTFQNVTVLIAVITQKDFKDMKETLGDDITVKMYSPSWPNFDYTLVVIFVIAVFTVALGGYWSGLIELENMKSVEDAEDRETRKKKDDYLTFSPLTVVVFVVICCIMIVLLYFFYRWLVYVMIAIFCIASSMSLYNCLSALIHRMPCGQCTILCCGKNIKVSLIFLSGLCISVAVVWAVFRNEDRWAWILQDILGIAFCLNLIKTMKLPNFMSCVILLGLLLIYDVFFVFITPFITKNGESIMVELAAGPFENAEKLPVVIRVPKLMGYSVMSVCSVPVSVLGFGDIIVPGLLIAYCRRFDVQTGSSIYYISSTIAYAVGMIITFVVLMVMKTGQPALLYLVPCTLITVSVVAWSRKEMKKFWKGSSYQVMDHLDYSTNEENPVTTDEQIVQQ
Briefly: Inhibition of SPPL2a in Balb/c mouse A20 cells assessed as […] in CD74/p8 NTF accumulation incubated for overnight by Western blot analysis. The class given is cell-based. The method, boiled down: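 Endogenous CD74/p8 NTF processing in mouse B cell line A20 measured by quantitative Western blot; IC50 derived.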

Data set [10] is described as follows: Total plasma concentration in mouse at 100 mg/kg, po measured after 4 hrs by LC/MS/MS analysis. In kind it is ADME, organism-based. Summed up:
as §2

The target of data set [11] is T3, Signal peptide peptidase-like 2A (Mus musculus) (UniProt Q9JJF9).
T3 sequence (whole entry): T2 sequence (Q9JJF9 whole entry)
Kind of data set: Inhibition of SPPL2a in mouse whole blood assessed as […] in CD74/p8 NTF accumulation at 4 uM incubated for 5 hrs by flow cytometric analysis based assay. In kind it is tissue-based. On the technique in general: In flow cytometry, cells or beads pass a laser one at a time.

For data set [12], the target named is T2, Signal peptide peptidase-like 2A. Kind of data set: Inhibition of mouse SPPL2a cotransfected with EGFP-NLP-fused TNFalpha (1 to 77 residues)-NTF incubated for 24 hrs by Hoechst staining based Cellomics ArrayScan analysis.
Data set [13] can be described thus: Drug uptake in mouse spleen at 30 mg/kg, po measured after 4 hrs by LC/MS/MS analysis. In kind it is ADME, organism-based. The note with it: read-out: Drug uptake. Summed up:
as §2

Data set [14] in a line: Drug uptake in mouse spleen at 10 mg/kg, po measured after 4 hrs by LC/MS/MS analysis. In kind it is ADME, organism-based. The note with it: read-out: Drug uptake. The method, boiled down:
as §2

Consider `CC(C)(C)c1ccc(S(=O)(=O)N(C[C@H](O)[C@@H](N)c2ccc(OC(F)(F)F)cc2)C2CCC2)cc1`, for which the IC50 came out at 270 nM in [1], 1300 nM at Gamma-secretase, 150 nM in data set [9] and 5 nM in [12]. The molecule further gave a half-life in [2] of 5 h. Besides, the concentration at 4 h worked out at 0.12 µM in data set [3]; 53.3 µM in data set [6]; 0.25 µM in [7]; 1.17 µM in data set [10]; 12.7 µM in data set [13]; 6 µM in data set [14]. In data set [4], this molecule showed a Vd of 12.3 L/kg. This molecule showed a bioavailability in data set [5] of 35%. Besides, the AUC/dose in data set [8] turned out to be 282 nM·h. Further, in data set [11], the inhibition entry is “Active”.
